Drawing on ChEMBL document CHEMBL2401648, “3-Aryl-3-arylmethoxyazetidines. A new class of high affinity ligands for monoamine transporters” (Bioorg Med Chem Lett, 2013), this text covers Ki and Ratio Ki for 18 compounds.

Assay type in all cases: tissue-based
The target in experiment [1] is Sodium-dependent serotonin transporter (Rattus norvegicus, UniProt P31652). The experiment can be described thus: Displacement of [3H]Citalopram from SERT in Sprague-Dawley rat brain homogenate after 60 mins by scintillation counting analysis. An outline of the steps:
(§1)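 Competitive binding in rat brain tissue: [3H]citalopram displaced from SERT, [3H]WIN 35,428 displaced from DAT. Ki values are the mean ± SEM of three experiments run in triplicate. Compounds tested mainly as hydrochloride salts, some as oxalate salts.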
For orientation: In a radioligand displacement assay an active substance lowers the binding of a labelled ligand.

The species entered for another experiment is Rattus norvegicus. The experiment can be described thus: Selectivity ratio of Ki for DAT in Sprague-Dawley rat brain homogenate to Ki for SERT in Sprague-Dawley rat brain homogenate. An outline of the steps:
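Ratio of DAT Ki to SERT Ki. DAT Ki came from [3H]WIN 35,428 displacement and SERT Ki from [3H]citalopram displacement, both in rat brain tissue. Each Ki is the mean ± SEM of three experiments run in triplicate.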

For experiment [2], the target named is Sodium-dependent dopamine transporter (Rattus norvegicus, UniProt P23977). The experiment can be described thus: Displacement of [3H]WIN 35,428 from DAT in Sprague-Dawley rat brain homogenate preincubated for 5 mins prior to radioligand addition measured after 1 hr by scintillation counting analysis. An outline of the steps: as §1
Chain of Sodium-dependent dopamine transporter (P23977 whole entry): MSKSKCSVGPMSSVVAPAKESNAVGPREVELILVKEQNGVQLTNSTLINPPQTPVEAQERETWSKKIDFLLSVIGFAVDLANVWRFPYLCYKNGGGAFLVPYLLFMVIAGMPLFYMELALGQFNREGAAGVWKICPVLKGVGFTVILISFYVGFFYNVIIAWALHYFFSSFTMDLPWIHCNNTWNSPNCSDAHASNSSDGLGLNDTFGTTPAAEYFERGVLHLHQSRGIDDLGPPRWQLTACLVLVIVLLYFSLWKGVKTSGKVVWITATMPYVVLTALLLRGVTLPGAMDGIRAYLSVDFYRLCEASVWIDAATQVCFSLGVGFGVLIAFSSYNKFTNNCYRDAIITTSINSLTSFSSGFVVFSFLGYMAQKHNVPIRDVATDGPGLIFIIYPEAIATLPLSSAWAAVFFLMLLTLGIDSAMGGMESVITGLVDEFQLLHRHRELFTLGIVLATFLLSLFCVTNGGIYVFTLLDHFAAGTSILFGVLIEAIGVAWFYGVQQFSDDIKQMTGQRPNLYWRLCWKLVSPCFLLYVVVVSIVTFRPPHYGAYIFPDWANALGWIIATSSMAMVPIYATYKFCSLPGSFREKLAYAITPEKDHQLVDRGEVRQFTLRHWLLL

Chain of Sodium-dependent serotonin transporter (P31652 whole entry): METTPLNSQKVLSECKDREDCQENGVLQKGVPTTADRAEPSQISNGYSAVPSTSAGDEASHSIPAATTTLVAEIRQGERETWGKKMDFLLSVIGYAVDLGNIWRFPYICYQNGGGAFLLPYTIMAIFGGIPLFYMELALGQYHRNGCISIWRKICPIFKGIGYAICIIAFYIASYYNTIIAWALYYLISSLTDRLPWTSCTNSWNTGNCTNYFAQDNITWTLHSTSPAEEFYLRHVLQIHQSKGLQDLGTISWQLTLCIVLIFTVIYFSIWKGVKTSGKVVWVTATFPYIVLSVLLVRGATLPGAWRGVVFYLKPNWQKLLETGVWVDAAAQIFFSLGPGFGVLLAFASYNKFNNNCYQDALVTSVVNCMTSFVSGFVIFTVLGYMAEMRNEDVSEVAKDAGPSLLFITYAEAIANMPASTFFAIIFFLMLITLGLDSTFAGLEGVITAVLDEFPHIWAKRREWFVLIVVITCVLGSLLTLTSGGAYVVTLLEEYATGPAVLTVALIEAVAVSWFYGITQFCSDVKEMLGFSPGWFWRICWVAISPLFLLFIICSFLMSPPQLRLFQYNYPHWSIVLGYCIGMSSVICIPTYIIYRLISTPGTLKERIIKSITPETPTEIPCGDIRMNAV

Consider `Clc1ccc(COC2(c3ccccc3)CNC2)cc1Cl`, for which the Ki – broadly, the equilibrium dissociation constant of an inhibitor or competing ligand from its target – in experiment [1] stood at 7.3 nM; in experiment [2] it was 2820 nM. The Ratio Ki in the experiment listed under Rattus norvegicus was 390.

Regarding `CN1CC(OCc2ccc(Cl)c(Cl)c2)(c2ccccc2)C1`, the affinity in experiment [1], expressed as Ki, was 1 nM.

Regarding `Clc1ccc(COC2(c3ccc(Cl)c(Cl)c3)CNC2)cc1`, the figures for the Ki in experiment [1] and in experiment [2] were 2.9 nM and 3020 nM, respectively. Besides, the Ratio Ki in the experiment listed under Rattus norvegicus amounted to 1000.

Consider `c1ccc(COC2(c3ccccc3)CNC2)cc1`, for which the Ki amounted to 1230 nM in experiment [1] and 4860 nM in experiment [2]. Also, the Ratio Ki in the experiment filed under Rattus norvegicus is 4.

`CN1CC(OCc2ccccc2)(c2ccc(Cl)cc2)C1`: the values for the Ki in experiment [1] and in experiment [2] were 39 nM and 1410 nM, respectively. In addition, in the experiment listed under Rattus norvegicus, the Ratio Ki came out at 36.

For the compound `CN1CC(OCc2ccc(Cl)c(Cl)c2)(c2ccc(Cl)cc2)C1`, the Ki in experiment [1] is 3 nM; in experiment [2], 976 nM. In addition, the Ratio Ki in the experiment filed under Rattus norvegicus was 330.

As for `Clc1ccc(C2(OCc3ccccc3)CNC2)cc1Cl`, the results for the Ki in experiment [1] and in experiment [2] were 208 nM and 1300 nM, respectively. For the same compound, the Ratio Ki in the experiment listed under Rattus norvegicus worked out at 6.3.

`CN1CC(OCc2ccccc2)(c2ccc(Cl)c(Cl)c2)C1`: the values for the Ki in experiment [1] and in experiment [2] were 23 nM and 620 nM, respectively. Besides, the Ratio Ki in the experiment listed under Rattus norvegicus amounted to 27.

Consider `Clc1ccc(COC2(c3ccc(Cl)c(Cl)c3)CNC2)cc1Cl`, for which the values for the Ki in experiment [1] and in experiment [2] were 4.2 nM and 3670 nM, respectively. In addition, the Ratio Ki in the experiment filed under Rattus norvegicus was 870.

As to `CN1CC(OCc2ccc(Cl)cc2)(c2ccccc2)C1`, the Ki in experiment [1] came out at 4 nM; in experiment [2], 3910 nM. Moreover, in the experiment listed under Rattus norvegicus, the Ratio Ki amounted to 980.

As for `Clc1ccc(C2(OCc3ccccc3)CNC2)cc1`, the Ki worked out at 825 nM in experiment [1] and 3180 nM in experiment [2]. The Ratio Ki in the experiment filed under Rattus norvegicus came out at 3.9.

In the case of `Clc1ccc(COC2(c3ccc(Cl)cc3)CNC2)cc1`, the figures for the Ki in experiment [1] and in experiment [2] were 3.5 nM and 3830 nM, respectively. Moreover, the Ratio Ki in the experiment filed under Rattus norvegicus worked out at 1100.

Regarding `CN1CC(OCc2ccccc2)(c2ccccc2)C1`, the Ki in experiment [1] stood at 73 nM; in experiment [2] it was 1730 nM. In the experiment filed under Rattus norvegicus, the Ratio Ki is 24.

On to `CN1CC(OCc2ccc(Cl)c(Cl)c2)(c2ccc(Cl)c(Cl)c2)C1`, for which the figures for the inhibition constant (Ki) in experiment [1] and in experiment [2] were 1.3 nM and 436 nM, respectively. Also, the Ratio Ki in the experiment listed under Rattus norvegicus turned out to be 340.

Turning to `CN1CC(OCc2ccc(Cl)cc2)(c2ccc(Cl)cc2)C1`, the values for the Ki in experiment [1] and in experiment [2] were 7.8 nM and 2030 nM, respectively. Moreover, the Ratio Ki in the experiment listed under Rattus norvegicus was found to be 490.

Take `Clc1ccc(COC2(c3ccccc3)CNC2)cc1`: the Ki in experiment [1] came to 2590 nM; in experiment [2] it was 3610 nM. Besides, the Ratio Ki in the experiment listed under Rattus norvegicus came out at 1.4.

Consider `CN1CC(OCc2ccc(Cl)cc2)(c2ccc(Cl)c(Cl)c2)C1`, for which the inhibitory constant (Ki) in experiment [1] came to 4.8 nM; in experiment [2] it was 2290 nM. In addition, the Ratio Ki in the experiment listed under Rattus norvegicus was found to be 630.

Regarding `Clc1ccc(C2(OCc3ccc(Cl)c(Cl)c3)CNC2)cc1`, the results for the Ki in experiment [1] and in experiment [2] were 8.1 nM and 3770 nM, respectively. For the same compound, the Ratio Ki in the experiment filed under Rattus norvegicus is 470.
